What was measured:
BV-2 [1] = assay: Antiinflammatory activity in mouse BV2 cells assessed as inhibition of LPS-induced nitric oxide production incubated for 24 hrs by Griess assay; type: functional, cell-based; settings: BV-2, 24 h
In short: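 NO output from murine microglial BV-2 cells was stimulated with lipopolysaccharide. IC50 values were derived from the inhibition of LPS-induced NO generation, and results come from three experiments. 2-Methyl-2-thiopseudourea sulfate (SMT) was the positive control.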

BV-2 [2] = assay: Cytotoxicity against mouse BV2 cells assessed as effect on cell survival by MTT assay; type: cell-based

Row | Compound | IC50 (BV-2 [1]) [µM] | Activity (BV-2 [2])
1 | CSC(=N)N | 2.9 | –
2 | CC(C)c1cc2c(c(O)c1O)C[C@@]1(O)CCCC(C)(C)[C@@H]1CC2 | 10.6 | Non-Toxic
3 | CC1=CC[C@@H]2[C@@H]3C[C@H]1[C@@]2(C)[C@@H](O)C[C@@H]3C(C)C | 92.9 | Non-Toxic
4 | CC(=O)O[C@H]1CC(C)(C)C2=C(O)C(=O)c3cc(C(C)C)c(O)c(O)c3[C@@]2(C)C1 | 26.5 | Non-Toxic
5 | CO[C@H]1O[C@H]2CC[C@@]13c1c(cc(C(C)C)c(O)c1O)CC[C@H]3C2(C)C | > 30 | Non-Toxic
6 | CC(=O)O[C@H]1CC(C)(C)[C@@H]2C[C@@H]3OC[C@@]2(C1)c1c3cc(C(C)C)c(O)c1O | > 30 | Non-Toxic
7 | CC(=O)OC[C@@]1(O)CC[C@@H]2[C@H]([C@H]3[C@H]1CC[C@]3(C)O)C2(C)C | 47.6 | Non-Toxic
8 | CC(=O)[C@H]1CC[C@@H]2[C@@H]1[C@H](C(C)C)CC[C@@]2(C)O | 38.9 | Non-Toxic
9 | CC(C)C1=C[C@@]23CC[C@H]4C(C)(C)C[C@H](O)C[C@]4(CO2)C3=C(O)C1=O | 14.8 | Non-Toxic
10 | CC(=O)O[C@H]1CC(C)(C)[C@@H]2CC[C@@]34C=C(C(C)C)C(=O)C(O)=C3[C@@]2(CO4)C1 | 5.7 | Non-Toxic
11 | CC(C)C1=CC[C@@]2(C)[C@H](O)CC[C@](C)(O)[C@@H]2C1 [OPLODIOL] | 63.5 | Non-Toxic
